Key:
[1] = molecular target: T1, Cholesteryl ester transfer protein (Homo sapiens, UniProt P11597); assay: Inhibition of human recombinant CETP by fluorescence transfer assay
T1 sequence (P11597 whole entry): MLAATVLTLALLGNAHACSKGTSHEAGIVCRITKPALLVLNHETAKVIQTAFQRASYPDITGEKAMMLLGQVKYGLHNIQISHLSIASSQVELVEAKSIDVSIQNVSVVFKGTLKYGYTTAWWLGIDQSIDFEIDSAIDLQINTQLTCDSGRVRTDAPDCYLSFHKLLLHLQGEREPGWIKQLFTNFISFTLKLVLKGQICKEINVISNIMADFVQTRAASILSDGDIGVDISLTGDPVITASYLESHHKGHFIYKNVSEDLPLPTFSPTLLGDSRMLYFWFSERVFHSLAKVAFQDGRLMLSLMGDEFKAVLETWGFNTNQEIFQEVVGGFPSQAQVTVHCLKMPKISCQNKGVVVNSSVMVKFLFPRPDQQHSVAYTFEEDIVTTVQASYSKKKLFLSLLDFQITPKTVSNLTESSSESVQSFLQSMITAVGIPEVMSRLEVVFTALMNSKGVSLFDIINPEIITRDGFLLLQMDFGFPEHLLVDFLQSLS

Kidney [2] = assay: Drug concentration in kidney of hemizygous human CETP transgenic mouse at 10 mg/kg, po dosed for 5 consecutive days measured on day 3 after cessation of drug treatment; type: ADME, organism-based; set-up: dose 10 mg/kg, route oral; settings: in vivo
Summary of the method: (§1)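 Male hCETP transgenic mice given oral doses for 5 days in 0.5% hydroxyethylcellulose. Tissues and plasma collected at day 3 and day 21 after the last dose. Fat diluted 6:1 with acetonitrile and homogenized. Analysis by LC/MS/MS on a C18 column with QCs at 4.0−1000 nM, accepted within 30% of target.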

[3] = Terminal elimination half life in healthy human administered as single oral dose; type: ADME, organism-based; settings: in vivo, read-out: beta t1/2 (converted)
Plasma [4] = assay: Plasma concentration in hemizygous human CETP transgenic mouse at 10 mg/kg, po dosed for 5 consecutive days measured on day 5 and day 7 post dose; type: ADME, organism-based; set-up: dose 10 mg/kg, route oral; settings: in vivo
Muscle tissue [5] = assay: Drug concentration in muscle of hemizygous human CETP transgenic mouse at 10 mg/kg, po dosed for 5 consecutive days measured on day 3 after cessation of drug treatment; type: ADME, organism-based; set-up: dose 10 mg/kg, route oral; settings: in vivo; summary of the method: as §1
Liver = assay: Drug concentration in liver of hemizygous human CETP transgenic mouse at 10 mg/kg, po dosed for 5 consecutive days measured on day 3 after cessation of drug treatment; type: ADME, organism-based; set-up: dose 10 mg/kg, route oral; settings: in vivo; summary of the method: as §1
Kidney [6] = assay: Drug concentration in kidney of hemizygous human CETP transgenic mouse at 10 mg/kg, po dosed for 5 consecutive days measured on day 21 after cessation of drug treatment; type: ADME, organism-based; set-up: dose 10 mg/kg, route oral; settings: in vivo; summary of the method: as §1
[7] = Drug concentration in testes of hemizygous human CETP transgenic mouse at 10 mg/kg, po dosed for 5 consecutive days measured on day 21 after cessation of drug treatment; type: ADME, organism-based, Testis; set-up: dose 10 mg/kg, route oral; settings: in vivo; summary of the method: as §1
Plasma [8] = assay: Drug concentration in plasma of hemizygous human CETP transgenic mouse at 10 mg/kg, po dosed for 5 consecutive days measured on day 3 after cessation of drug treatment; type: ADME, organism-based; set-up: dose 10 mg/kg, route oral; settings: in vivo; summary of the method: as §1
[9] = Drug concentration in adipose fat of hemizygous human CETP transgenic mouse at 10 mg/kg, po dosed for 5 consecutive days measured on day 21 after cessation of drug treatment; type: ADME, organism-based, Adipose tissue; set-up: dose 10 mg/kg, route oral; settings: in vivo; summary of the method: as §1
[10] = Drug concentration in testes of hemizygous human CETP transgenic mouse at 10 mg/kg, po dosed for 5 consecutive days measured on day 3 after cessation of drug treatment; type: ADME, organism-based, Testis; set-up: dose 10 mg/kg, route oral; settings: in vivo; summary of the method: as §1
[11] = Drug concentration in adipose fat of hemizygous human CETP transgenic mouse at 10 mg/kg, po dosed for 5 consecutive days measured on day 3 after cessation of drug treatment; type: ADME, organism-based, Adipose tissue; set-up: dose 10 mg/kg, route oral; settings: in vivo; summary of the method: as §1
Mus musculus = assay: Increase in HDL-cholesterol in hemizygous human CETP transgenic mouse at 10 mg/kg, po dosed for 5 consecutive days; type: functional
Summary of the method: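 Male hemizygous hCETP or hCETP/hApoB100 transgenic mice, 26−30 weeks, chow-fed. Compound suspended in 0.5% aqueous hydroxyethylcellulose, oral gavage each morning for 5 or 14 days. EDTA blood taken 7 h post-dose (fed for 5-day, after 4 h fast for 14-day) from vena facialis under isoflurane. HDL/LDL cholesterol measured on Cobas Integra 400 Plus. Mean ± SEM, one-way ANOVA with Bonferroni.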

Muscle tissue [12] = assay: Drug concentration in muscle of hemizygous human CETP transgenic mouse at 10 mg/kg, po dosed for 5 consecutive days measured on day 21 after cessation of drug treatment; type: ADME, organism-based; set-up: dose 10 mg/kg, route oral; settings: in vivo; summary of the method: as §1

| IC50 [1] | Drug uptake (Kidney [2]) | half-life [3] | concentration (Plasma [4]) | Drug uptake (Muscle tissue [5]) | Drug uptake (Liver) | Drug uptake (Kidney [6]) | Drug uptake [7] | Drug uptake (Plasma [8]) | Drug uptake [9] | Drug uptake [10] | Drug uptake [11] | Drug uptake (Muscle tissue [12]) | SMILES | Activity (Mus musculus) |
| --- | --- | --- | --- | --- | --- | --- | --- | --- | --- | --- | --- | --- | --- | --- |
| 135 nM |  |  |  |  |  |  |  |  |  |  |  |  | CC(C)c1nc2c(c3c1[C@@H](c1ccc(C(F)(F)F)nc1)OC31CCCC1)[C@@H](O)CC(C)(C)C2 |  |
|  | Active | 83 h | 507 nM | Active | Active | Active | Active | Active | Active | Active | Active | Active | COc1cc(F)c(C(C)C)cc1-c1ccc(C(F)(F)F)cc1CN1C(=O)O[C@H](c2cc(C(F)(F)F)cc(C(F)(F)F)c2)[C@@H]1C [ANACETRAPIB] | 50.5% |
| 4050 nM |  |  |  |  |  |  |  |  |  |  |  |  | CC(C)c1nc2c(c3c1[C@@H](c1ccccc1)OC31CCCC1)[C@@H](O)CC(C)(C)C2 |  |

From ChEMBL document CHEMBL3351249, “Potent cholesteryl ester transfer protein inhibitors of reduced lipophilicity: 1,1'-spiro-substituted hexahydrofuroquinoline derivatives” (J Med Chem, 2014)
